We go through five compounds from ChEMBL document CHEMBL3352635 (Bioorg Med Chem Lett, 2014).

The term half-life denotes how long it takes for the measured level to halve. As usually defined, the inhibition in vivo is how much of the control response was suppressed.

Series [1] can be described thus: AUC in Sprague-Dawley rat at 44.83 mg/kg, po. The series is classed as ADME, organism-based. Also on record: dose 44.83 mg/kg, route oral. The conditions noted are these: plasma. The procedure, abridged: (§1)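 Plasma parent-drug concentration followed over time up to 8 h. AUC in µg*h/mL from the concentration–time profile. Cmax and Tmax taken from the profile.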
Series [2] can be described thus: Metabolic stability in simulated gastric fluid assessed as compound remaining at pH 1.2 after 30 mins by HPLC analysis. The series is classed as ADME. The conditions noted are these: read-out: Stability. The procedure, abridged: (§2)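 Compounds incubated at 37 °C in simulated gastric fluid (pH 1.2), simulated intestinal fluid (pH 6.8) or 100% human plasma for up to 180 min. […] Half-life estimated from the decay.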

Series [3] can be described thus: Metabolic stability in simulated gastric fluid assessed as compound remaining at pH 1.2 after 15 mins by HPLC analysis. It is filed as ADME. Conditions: read-out: Stability. An outline of the steps:
as §2

Series [4] is described as follows: Half life in simulated gastric fluid at pH 1.2 by HPLC analysis. It is filed as ADME. An outline of the steps: as §2
The nature of series [5]: Metabolic stability in simulated gastric fluid assessed as compound remaining at pH 1.2 after 60 mins by HPLC analysis. Conditions: read-out: Stability. The series is classed as ADME. An outline of the steps:
as §2

Series [6] in a line: Metabolic stability in simulated gastric fluid assessed as compound remaining at pH 1.2 after 5 mins by HPLC analysis. The series is classed as ADME. The conditions noted are these: read-out: Stability. The procedure, abridged: as §2
Series [7] can be described thus: Metabolic stability in simulated gastric fluid assessed as compound remaining at pH 1.2 after 10 mins by HPLC analysis. The conditions noted are these: read-out: Stability. The series is classed as ADME. The procedure, abridged:
as §2

Series [8] is described as follows: Metabolic stability in simulated gastric fluid assessed as compound remaining at pH 1.2 measured immediately by HPLC analysis. The series is classed as ADME. The conditions noted are these: read-out: Stability. The procedure, abridged:
as §2

Series [9] is described as follows: Metabolic stability in simulated gastric fluid assessed as compound remaining at pH 1.2 after 120 mins by HPLC analysis. The series is classed as ADME. Conditions: read-out: Stability. An outline of the steps:
as §2

A short description of series [10]: Metabolic stability in simulated gastric fluid assessed as compound remaining at pH 1.2 after 180 mins by HPLC analysis. The series is classed as ADME. The conditions noted are these: read-out: Stability. An outline of the steps: as §2
Series [11] can be described thus: Metabolic stability in simulated intestinal fluid assessed as compound remaining at pH 6.8 after 20 mins by HPLC analysis. The series is classed as ADME. Conditions: read-out: Stability. An outline of the steps:
as §2

Series [12] can be described thus: Stability of the compound assessed as compound remaining at RT after 18 days. The conditions noted are these: read-out: Stability. It is filed as physicochemical.
A short description of series [13]: Half life in human plasma by HPLC analysis. The series is classed as ADME, cell-free. An outline of the steps: as §2
A short description of series [14]: AUC in Wistar rat at 44.83 mg/kg, po. The series is classed as ADME, organism-based. Also on record: dose 44.83 mg/kg, route oral. Conditions: plasma. An outline of the steps:
(§3)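 Single oral dosing in Wistar rats to compare […]. Aspirin at 30 mg/kg or the prodrug at 44.83 mg/kg (equimolar to 30 mg/kg aspirin). Plasma aspirin measured over time. AUC in µg*h/mL.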

The subject of series [15] is Rattus norvegicus. Nature of the series: Antiplatelet activity in Sprague-Dawley rat assessed as inhibition of TXB2 formation at 44.82 mg/kg, po od after 7 days by EIA relative to vehicle-treated control. It is filed as functional. Conditions: 168 h. The procedure, abridged:
(§4)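 Sprague–Dawley rats dosed orally once daily for 7 days with aspirin 30 mg/kg or prodrug 44.82 mg/kg (equimolar), with vehicle 1 ml/kg as control. Serum TXB2 levels estimated. Inhibition expressed as % reduction versus vehicle.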

Series [16] in a line: Stability of the compound assessed as compound remaining at 50 degC after 1 month. The conditions noted are these: read-out: Stability. It is filed as physicochemical. The procedure, abridged:
(§5)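 Solid-state storage stability at room temperature and at 50 °C, followed for up to 1 month (25 days for one compound). Remaining compound measured, along with the amounts of parent drug and salicylic acid generated.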

Series [17] in a line: Stability of the compound assessed as compound remaining at RT after 3 days. The series is classed as physicochemical. The conditions noted are these: read-out: Stability.
In series [18] the test system is Rattus norvegicus. Nature of the series: Antiinflammatory activity in Sprague-Dawley rat assessed as plasma nitrate/nitrite AUC at 14.94 mg/kg, po by Griess assay (reference value: 371.1 uM.h). The series is classed as functional, organism-based. Also on record: dose 14.94 mg/kg. An outline of the steps: (§6)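 Sprague–Dawley rats given compounds orally, with vehicle-dosed controls. […] Plasma nitrate/nitrite (NOx) measured by the Griess method as an indirect measure of NO released, over 8 h (sampling included 1, 2, 4 and 6 h). Plasma nitrate/nitrite AUC in µM*h.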
(The Griess reaction detects nitrite, a stable product of nitric oxide.)

The nature of series [19]: Stability of the compound assessed as compound remaining at 50 degC after 5 days. The series is classed as physicochemical. The conditions noted are these: read-out: Stability. The procedure, abridged: as §5
The nature of series [20]: Metabolic stability in simulated intestinal fluid assessed as compound remaining at pH 6.8 after 10 mins by HPLC analysis. It is filed as ADME. Conditions: read-out: Stability. The procedure, abridged: as §2
The nature of series [21]: Metabolic stability in simulated intestinal fluid assessed as compound remaining at pH 6.8 measured immediately by HPLC analysis. It is filed as ADME. Conditions: read-out: Stability. An outline of the steps: as §2
For series [22], the system named is Rattus norvegicus. Nature of the series: Antiinflammatory activity in Sprague-Dawley rat assessed as plasma nitrate/nitrite at 14.94 mg/kg, po up to 8 hrs. The series is classed as functional. An outline of the steps: as §6
A short description of series [23]: Metabolic stability in simulated gastric fluid assessed as compound remaining at pH 1.2 after 40 mins by HPLC analysis. It is filed as ADME. The conditions noted are these: read-out: Stability. An outline of the steps: as §2
A short description of series [24]: Stability of the compound assessed as compound remaining at 50 degC after 2 days. The series is classed as physicochemical. Conditions: read-out: Stability.
A short description of series [25]: Metabolic stability in simulated gastric fluid assessed as compound remaining at pH 1.2 after 20 mins by HPLC analysis. It is filed as ADME. Conditions: read-out: Stability. An outline of the steps:
as §2

A short description of series [26]: Metabolic stability in simulated intestinal fluid assessed as compound remaining at pH 6.8 after 60 mins by HPLC analysis. The series is classed as ADME. Conditions: read-out: Stability. An outline of the steps: as §2
In series [27] the test system is Rattus norvegicus. As to the kind of experiment: Toxicity in rat assessed as gastric lesion and ulcer area at 298.8 mg/kg, po after 5 hrs. The series is classed as organism-based, Stomach. Also on record: dose 298.8 mg/kg, route oral. Conditions: in vivo.
Series [28] can be described thus: Metabolic stability in simulated intestinal fluid assessed as compound remaining at pH 6.8 after 5 mins by HPLC analysis. The series is classed as ADME. Conditions: read-out: Stability. An outline of the steps: as §2
Series [29] can be described thus: Stability of the compound assessed as compound remaining at RT after 1 month. The series is classed as physicochemical. Conditions: read-out: Stability. The procedure, abridged: as §5
Series [30] in a line: Metabolic stability in simulated intestinal fluid assessed as compound remaining at pH 6.8 after 2 mins by HPLC analysis. It is filed as ADME. Conditions: read-out: Stability. The procedure, abridged: as §2
Series [31] can be described thus: Stability of the compound assessed as compound remaining at RT measured immediately. The conditions noted are these: read-out: Stability. The series is classed as physicochemical. An outline of the steps: as §5
Series [32] can be described thus: Metabolic stability in simulated intestinal fluid assessed as compound remaining at pH 6.8 after 120 mins by HPLC analysis. Conditions: read-out: Stability. The series is classed as ADME. An outline of the steps:
as §2

Series [33] is described as follows: Metabolic stability in simulated gastric fluid assessed as compound remaining at pH 1.2 after 2 mins by HPLC analysis. Conditions: read-out: Stability. The series is classed as ADME. The procedure, abridged:
as §2

Series [34] in a line: Stability of the compound assessed as compound remaining at 50 degC measured immediately. The series is classed as physicochemical. The conditions noted are these: read-out: Stability. The procedure, abridged: as §5
Series [35] is described as follows: Half life in simulated intestinal fluid at pH 6.8 by HPLC analysis. It is filed as ADME. An outline of the steps: as §2
Series [36] concerns Rattus norvegicus. Nature of the series: Antiplatelet activity in Sprague-Dawley rat assessed as inhibition of TXB2 formation at 30 mg/kg, po od after 7 days by EIA relative to vehicle-treated control. It is filed as functional. The conditions noted are these: 168 h. The procedure, abridged: as §4
Series [37] in a line: AUC in Sprague-Dawley rat at 30 mg/kg, po. The series is classed as ADME, organism-based. Also on record: dose 30 mg/kg, route oral. The conditions noted are these: plasma. The procedure, abridged:
as §1

Series [38] relates to Rattus norvegicus. Nature of the series: Toxicity in rat assessed as gastric lesion and ulcer area at 200 mg/kg, po after 5 hrs. The series is classed as organism-based, Stomach. Also on record: dose 200 mg/kg, route oral. The conditions noted are these: in vivo.
Series [39] can be described thus: AUC in Wistar rat at 30 mg/kg, po. The series is classed as ADME, organism-based. Also on record: dose 30 mg/kg, route oral. The conditions noted are these: plasma. The procedure, abridged: as §3

In series [1], `CCC(OC(=O)c1ccccc1OC(C)=O)O[N+](=O)[O-]` (centres undefined) gave an AUC of 53600 ng·h/mL.
On to `CCCC(OC(=O)[C@@H](C)c1ccc2cc(OC)ccc2c1)O[N+](=O)[O-]` (some centres undefined), for which the remaining at 0.5 h in [2] was 83%. Besides, the remaining at 0.25 h in series [3] is 83%. Besides, the half-life in series [4] was less than 180 min. For the same compound, the remaining at 1 h in series [5] is 75%. Also, the remaining at 5 min in series [6] is 96%. For the same compound, the remaining at 10 min in [7] is 94%. For the same compound, the remaining at 0 min in series [8] is 100%. Further, the remaining at 2 h in [9] is 58%. Also, the remaining at 3 h in series [10] was 39%.
With `CC(=O)Oc1ccccc1C(=O)OC(C)O[N+](=O)[O-]` (centres undefined), the remaining at 20 min is 32% in series [11] and 14% in series [25]. Also, the remaining at 432 h in series [12] was 99%. The half-life in series [13] is less than 5 min; in series [4] it was less than 10 min; in [35], less than 15 min. The AUC in series [14] is 398000 ng·h/mL; in series [18] it was 1480 µM·h; in series [1], 89800 ng·h/mL. Moreover, in [15], the inhibition in vivo at 44.82 mg/kg is 72.6%. Besides, the figures for the remaining at 730.5 h in series [16] and in series [29] were 88.3% and 98.6%, respectively. Further, the remaining at 72 h in series [17] turned out to be 98.9%. In addition, the remaining at 120 h in [19] worked out at 98.2%. In addition, the remaining at 10 min is 52% in series [20] and 45% in series [7]. Further, the remaining at 0 min in [21] and in series [8] was 100% each time. Moreover, the Activity is 180 µM in series [22] and 1 mm2 in series [27]. The remaining at 40 min in [23] was 12%. In addition, in series [24], the remaining at 48 h is 98.8%. Also, the results for the remaining at 1 h in series [26] and in series [5] were 4% and 0%, respectively. Also, the results for the remaining at 5 min in series [28] and in series [6] were 82% and 65%, respectively. In addition, the remaining at 2 min in series [30] is 91%; in series [33], 78%. For the same compound, the remaining at 0 days in series [31] and in series [34] was 99.1% throughout. The remaining at 2 h in series [32] was 0%.
In the case of `CC(=O)Oc1ccccc1C(=O)O` [ASPIRIN], the inhibition in vivo at 30 mg/kg in series [36] stood at 76%. The AUC in series [37] worked out at 91100 ng·h/mL; in [39], 437000 ng·h/mL. For the same compound, the Activity in [38] was determined as 93 mm2.
With `CCC(OC(=O)[C@@H](C)c1ccc2cc(OC)ccc2c1)O[N+](=O)[O-]` (some centres undefined), the remaining at 0.5 h in series [2] was 62%. Moreover, the remaining at 0.25 h in [3] is 74%. The compound also came in with a half-life in [4] of 60 min. Moreover, the remaining at 1 h in series [5] is 51%. Further, in [6], the remaining at 5 min is 94%. For the same compound, the remaining at 10 min in [7] is 90%. Besides, in series [8], the remaining at 0 min was 100%. In addition, the remaining at 2 h in [9] was 39%. The remaining at 3 h in [10] is 7%.
